Drawing on the array DNA melting data of Ke et al. (doi:10.1101/2024.01.08.574731), this text covers folding enthalpy and Tm for 76 sequences.

The nature of series [1]: folding enthalpy; higher = less favourable; fluorescence melt of hairpins on a sequencing array, two-state fit. Conditions: sodium 0.088 M. The method, boiled down: (§1)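 Melting temperature and folding enthalpy were obtained by bootstrapped two-state fitting. Fits used Cy3 fluorescence of library hairpins with annealed Cy3 and quencher oligos on a sequenced MiSeq flow cell, imaged in 50 mM Na-HEPES pH 8.0, 25 mM NaCl in 2.5 °C steps up to 60 °C and normalised to pre-quench Cy3 and control constructs. Four replicates were combined by inverse-variance weighting, and fitted temperatures were raised by 9.35 °C to match UV melts.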

Series [2] can be described thus: melting temperature; fluorescence melt of hairpins on a sequencing array, two-state fit, raised by 9.35 °C to match UV melts. Conditions: sodium 0.088 M. The essentials: as §1

On to GATCTCTCGTGAGATC ((((((....)))))), for which the folding enthalpy in series [1] was -40 kcal/mol. Further, the Tm in series [2] was determined as 52.5 °C.
Taken in the same sequence, the figures for GATCTCTGAAGAGATC ((((((....)))))) were -35.2 kcal/mol and 54.2 °C.
Taken in the same sequence, the figures for GATCTCTGCGGAGATC ((((((....)))))) were -43.7 kcal/mol and 55.9 °C.
The corresponding values for GATCTCTGGCGAGATC ((((((....)))))) are -33.6 kcal/mol and 51.6 °C.
For the sequence GATCTCTGGGGAGATC ((((((....)))))), the folding enthalpy in series [1] is -41.2 kcal/mol. The Tm in series [2] was found to be 56.4 °C.
Taken in the same sequence, the figures for GATCTCTGGTGAGATC ((((((....)))))) were -34.1 kcal/mol and 52.4 °C.
Regarding GATCTCTGTAGAGATC ((((((....)))))), in series [1], the folding enthalpy was -44.1 kcal/mol. The Tm in series [2] is 56.5 °C.
The corresponding values for GATCTCTTAAGAGATC ((((((....)))))) are -37.3 kcal/mol and 54.2 °C.
The corresponding values for GATCTCTTTGAGATC ((((((...)))))) are -32.1 kcal/mol and 55.8 °C.
The corresponding values for GATCTGAACCCAGATC ((((((....)))))) are -28.8 kcal/mol and 46.1 °C.
On to GATCTGAAGCAGATC ((((((...)))))), for which the folding enthalpy in series [1] was -27.9 kcal/mol. Further, the Tm in series [2] came out at 45.7 °C.
For GATCTGAAGCCAGATC ((((((....)))))), the folding enthalpy in series [1] is -33.2 kcal/mol. Besides, the Tm in series [2] worked out at 45.5 °C.
The corresponding values for GATCTGAAGGCAGATC ((((((....)))))) are -41.9 kcal/mol and 45.3 °C.
Taken in the same sequence, the figures for GATCTGAATACAGATC ((((((....)))))) were -39.7 kcal/mol and 47.7 °C.
Taken in the same sequence, the figures for GATCTGACTGCAGATC ((((((....)))))) were -23.7 kcal/mol and 47 °C.
Turning to GATCTGAGAGCAGATC ((((((....)))))), the folding enthalpy in series [1] was -37.2 kcal/mol. Also, the Tm in series [2] came to 46.1 °C.
The corresponding values for GATCTGAGATCAGATC ((((((....)))))) are -36.1 kcal/mol and 49.2 °C.
The corresponding values for GATCTGAGCCAGATC ((((((...)))))) are -41.7 kcal/mol and 47 °C.
With GATCTGAGTACAGATC ((((((....)))))), in series [1], the folding enthalpy was -30.9 kcal/mol. Moreover, the Tm in series [2] was found to be 49.6 °C.
In the case of GATCTGAGTGCAGATC ((((((....)))))), the folding enthalpy in series [1] is -31.1 kcal/mol. Besides, in series [2], the Tm worked out at 49.2 °C.
The corresponding values for GATCTGATAGCAGATC ((((((....)))))) are -34.4 kcal/mol and 46.8 °C.
The corresponding values for GATCTGATCCAGATC ((((((...)))))) are -35.2 kcal/mol and 47.6 °C.
The corresponding values for GATCTGATCCCAGATC ((((((....)))))) are -27.2 kcal/mol and 47 °C.
GATCTGATCTCAGATC ((((((....)))))): the folding enthalpy in series [1] was -37.1 kcal/mol. Moreover, the Tm in series [2] amounted to 51.1 °C.
Taken in the same sequence, the figures for GATCTGATGCCAGATC ((((((....)))))) were -33.4 kcal/mol and 47.5 °C.
Taken in the same sequence, the figures for GATCTGATTCAGATC ((((((...)))))) were -35.8 kcal/mol and 48.7 °C.
Turning to GATCTGCAAACAGATC ((((((....)))))), in series [1], the folding enthalpy is -35.9 kcal/mol. Moreover, the Tm in series [2] was found to be 48.5 °C.
Taken in the same sequence, the figures for GATCTGCAACAGATC ((((((...)))))) were -28.8 kcal/mol and 46.3 °C.
Take GATCTGCACGCAGATC ((((((....)))))): the folding enthalpy in series [1] was -33.1 kcal/mol. Further, the Tm in series [2] turned out to be 58.8 °C.
Consider GATCTGCAGGCAGATC ((((((....)))))), for which the folding enthalpy in series [1] is -32.7 kcal/mol. Further, in series [2], the Tm was found to be 60.2 °C.
The corresponding values for GATCTGCATACAGATC ((((((....)))))) are -43.2 kcal/mol and 52.1 °C.
Turning to GATCTGCATGCAGATC ((((((....)))))), in series [1], the folding enthalpy is -46.5 kcal/mol. Moreover, the Tm in series [2] was 62.4 °C.
Consider GATCTGCCAACAGATC ((((((....)))))), for which the folding enthalpy in series [1] was -38.3 kcal/mol. The Tm in series [2] was 50 °C.
Taken in the same sequence, the figures for GATCTGCCGCAGATC ((((((...)))))) were -41.5 kcal/mol and 48.1 °C.
The corresponding values for GATCTGCCGGCAGATC ((((((....)))))) are -53.3 kcal/mol and 62.3 °C.
Taken in the same sequence, the figures for GATCTGCCTCAGATC ((((((...)))))) were -29.1 kcal/mol and 48.7 °C.
In the case of GATCTGCGAACAGATC ((((((....)))))), the folding enthalpy in series [1] is -33.5 kcal/mol. Besides, the Tm in series [2] amounted to 49.4 °C.
Taken in the same sequence, the figures for GATCTGCGATCAGATC ((((((....)))))) were -33.9 kcal/mol and 47.1 °C.
Taken in the same sequence, the figures for GATCTGCGCGCAGATC ((((((....)))))) were -50.8 kcal/mol and 66.7 °C.
The corresponding values for GATCTGCGGCCAGATC ((((((....)))))) are -27.4 kcal/mol and 48.6 °C.
In the case of GATCTGCGTCCAGATC ((((((....)))))), the folding enthalpy in series [1] is -30.1 kcal/mol. The Tm in series [2] worked out at 48.3 °C.
As for GATCTGCTCTCAGATC ((((((....)))))), in series [1], the folding enthalpy was -36.6 kcal/mol. Also, the Tm in series [2] was found to be 48.4 °C.
Taken in the same sequence, the figures for GATCTGGAATCAGATC ((((((....)))))) were -40.5 kcal/mol and 54.3 °C.
GATCTGGACACAGATC ((((((....)))))): the folding enthalpy in series [1] is -38.8 kcal/mol. Also, in series [2], the Tm stood at 58.5 °C.
The corresponding values for GATCTGGACCAGATC ((((((...)))))) are -39.7 kcal/mol and 49.9 °C.
The corresponding values for GATCTGGACCCAGATC ((((((....)))))) are -43.8 kcal/mol and 53 °C.
The corresponding values for GATCTGGACGCAGATC ((((((....)))))) are -47 kcal/mol and 51.3 °C.
For the sequence GATCTGGAGCCAGATC ((((((....)))))), the folding enthalpy in series [1] is -37.6 kcal/mol. In addition, the Tm in series [2] was 49.5 °C.
Taken in the same sequence, the figures for GATCTGGATTCAGATC ((((((....)))))) were -39.3 kcal/mol and 48.6 °C.
The corresponding values for GATCTGGCCGCAGATC ((((((....)))))) are -36 kcal/mol and 52.3 °C.
Taken in the same sequence, the figures for GATCTGGCGCAGATC ((((((...)))))) were -27.4 kcal/mol and 47.5 °C.
Take GATCTGGCGCCAGATC ((((((....)))))): the folding enthalpy in series [1] was -47.8 kcal/mol. Also, in series [2], the Tm was found to be 60.5 °C.
Taken in the same sequence, the figures for GATCTGGCTTCAGATC ((((((....)))))) were -37.8 kcal/mol and 50.6 °C.
Taken in the same sequence, the figures for GATCTGGGAAACCAGATC (((((((....))))))) were -45.4 kcal/mol and 58.5 °C.
Take GATCTGGGAAACCAGGTC ((.((((....)))).)): the folding enthalpy in series [1] is -25 kcal/mol. In series [2], the Tm is 48.4 °C.
The corresponding values for GATCTGGGAGCAGATC ((((((....)))))) are -35.4 kcal/mol and 53.8 °C.
The corresponding values for GATCTGGGATCAGATC ((((((....)))))) are -40.7 kcal/mol and 53.3 °C.
The corresponding values for GATCTGGGCCCAGATC ((((((....)))))) are -56.3 kcal/mol and 58.9 °C.
In the case of GATCTGGTAACAGATC ((((((....)))))), in series [1], the folding enthalpy was -27 kcal/mol. The Tm in series [2] was 60.5 °C.
Taken in the same sequence, the figures for GATCTGGTGCAGATC ((((((...)))))) were -31.1 kcal/mol and 49.5 °C.
Taken in the same sequence, the figures for GATCTGGTTTCAGATC ((((((....)))))) were -35.9 kcal/mol and 51.1 °C.
Taken in the same sequence, the figures for GATCTGTAACAGATC ((((((...)))))) were -33.5 kcal/mol and 48.6 °C.
Take GATCTGTAGCAGATC ((((((...)))))): in series [1], the folding enthalpy is -37.4 kcal/mol. The Tm in series [2] amounted to 47.3 °C.
Taken in the same sequence, the figures for GATCTGTCATCAGATC ((((((....)))))) were -38.1 kcal/mol and 50.1 °C.
For GATCTGTCGGCAGATC ((((((....)))))), the folding enthalpy in series [1] is -45.6 kcal/mol. For the same sequence, the Tm in series [2] was 51.1 °C.
In the case of GATCTGTCGTCAGATC ((((((....)))))), the folding enthalpy in series [1] is -37.6 kcal/mol. In series [2], the Tm is 50.5 °C.
Taken in the same sequence, the figures for GATCTGTCTCAGATC ((((((...)))))) were -28.1 kcal/mol and 49.3 °C.
The corresponding values for GATCTGTCTCCAGATC ((((((....)))))) are -45.9 kcal/mol and 48.4 °C.
The corresponding values for GATCTGTGACCAGATC ((((((....)))))) are -36.5 kcal/mol and 47.8 °C.
For the sequence GATCTGTGATCAGATC ((((((....)))))), the folding enthalpy in series [1] was -34 kcal/mol. Also, in series [2], the Tm is 49.2 °C.
The corresponding values for GATCTGTGCCAGATC ((((((...)))))) are -38 kcal/mol and 51.1 °C.
In the case of GATCTGTGCGCAGATC ((((((....)))))), the folding enthalpy in series [1] was -47.1 kcal/mol. Further, the Tm in series [2] was determined as 57 °C.
Taken in the same sequence, the figures for GATCTGTGGACAGATC ((((((....)))))) were -45.1 kcal/mol and 53.2 °C.
Taken in the same sequence, the figures for GATCTGTGTTCAGATC ((((((....)))))) were -34.2 kcal/mol and 51.7 °C.
Taken in the same sequence, the figures for GATCTGTTAGCAGATC ((((((....)))))) were -42.9 kcal/mol and 52.3 °C.
Take GATCTGTTCCCAGATC ((((((....)))))): the folding enthalpy in series [1] is -33.7 kcal/mol. For the same sequence, the Tm in series [2] stood at 48.6 °C.
